Most compounds without a hit are left out; they make up all but 2.1% or so of the library.
EWS-Fli block – inhibitors of EWS/Fli oncoprotein transcriptional activity. A673 NR0B1-luciferase reporter, viability-normalised. inhibition, % at 12.6 µM. 350,000 compounds, 0.67% hits. AID 651661;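 active = mean inhibition of at least 50% after viability correction, with every replicate also passing that limit; inconclusive = mean reaches 50% but only one of two replicates passes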;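 also: firefly luciferase signal divided by Alamar Blue viability fluorescence both relative to DMSO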
EBV LMP1 NFkB – reduces LMP1-driven NF-kappaB luciferase signal | LMP1-induced NF-kappaB luciferase reporter cells, luminescence | inhibition, % at 12.5 µM | 350,000 compounds, 0.69% hits; in the data active = inhibition above about 41%; inconclusive = no clear call, values can overlap the other calls;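 also: 0% = neutral control wells and 100% = reference inhibitor control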
FN deposition inh – fibronectin deposition inhibition. AH1F fibroblasts, Alexa488-fibronectin deposition fluorescence, overnight. inhibition, % at 12.6 µM. 350,000 compounds, 0.086% hits. AID 743247;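 active = mean inhibition across replicates of 30% or more, regardless of how many single replicates reach that level; inconclusive = mean under 30% yet at least half of replicates reach 30%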;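 also: positive control wells lacked labelled fibronectin entirely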
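Assay system: AH1F fibroblasts / Quantity: 10000 cells per well / Medium: DMEM plus 2% serum, read in PBS / Reagent: labelled fibronectin 24 nM / Dosing: single dose, pinned / Times: 1 h cell attachment, overnight exposure to compound and label / Signal: fluorescence, ex 485 nm, em 525 nm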
aSyn UTR inh – 5' untranslated region of α-synuclein, MLPCN primary screen; alpha-synuclein 5'UTR reporter, inhibitor activity; inhibition, % (tested at 7.5 µM); 300,000 compounds, 0.82% hits; in the data active = inhibition above about 60%; inconclusive = no clear call, values can overlap the other calls;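 also: H4 neuroglioblastoma cells stably carrying SNCA 5'UTR luciferase fusion; 0% = DMSO wells and 100% = positive control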
PAX8 inh HTS – lowers PAX8-driven luciferase in RMG-I cells. inhibition, % at 12.6 µM. 360,000 compounds, 1.2% hits. RMG-I TPO-luciferase reporter, SteadyGlo, 24 h;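 active = mean replicate inhibition at least 60% with every replicate also reaching 60%; inconclusive = only one of the two criteria is met; inactive = mean below 60% and not all replicates reaching 60%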;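 also: luciferase light reporting Pax8 driven TPO promoter activity; plate controls were median of neutral control wells for no effect and mitoxantrone controls for full effect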
Shn3 inh set2 – Schnurri-3 reporter inhibition in Clone20 osteoblasts; inhibition, % at 12.5 µM; Clone20 osteoblast Shn3 3'UTR firefly luciferase, 24 h; 360,000 compounds, 0.52% hits;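 active = mean inhibition of at least 75% with every replicate also reaching 75%; inconclusive = mean inhibition at least 75% but some replicate below; inactive = mean inhibition below 75%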;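 also: 0% = median of neutral control wells and 100% = pilot-screen positive control compound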
Numbers without * were called inactive; ? = inconclusive; · = no result given; ! = not active in a repeat.

SMILES	EWS-Fli block	EBV LMP1 NFkB	FN deposition inh	aSyn UTR inh	PAX8 inh HTS	Shn3 inh set2
O=C1c2ccccc2C(=O)C1c1ccc2ccccc2n1	·	32	6	94*	·	27
O=C(Nc1ccccc1)C1=C(c2ccccc2)S(=O)(=O)CCS1(=O)=O	40	72*	18	16	10	95*
C[C@@H]1CN([C@H](C)CO)C(=O)c2cc(NS(=O)(=O)c3ccc(Cl)cc3)ccc2O[C@@H](C)CCCCO[C@H]1CN(C)Cc1ccc2c(c1)OCO2	14	·	-5	·	90*!	·
C[C@H]1CN(C)C(=O)c2cccnc2O[C@@H]1CN(C)S(C)(=O)=O	·	·	2	·	·	·
CC(=O)[C@@]1(O)CC[C@H]2[C@@H]3CCC4=CC(=O)CC[C@]4(C)[C@H]3[C@@H](O)C[C@@]21C	0	56*	-12	-16	-3	9
C[C@@H]1CN([C@@H](C)CO)C(=O)Cc2cc(N(C)C)ccc2O[C@H]1CN(C)Cc1ccc(Cl)c(Cl)c1	-1	·	1	·	71*	·
COc1ccc(OC)c(-c2cc(-c3cccnc3)nc(N)c2C#N)c1	56*	3	16	0	21	-8
COc1ccc(Cl)cc1N/C(N)=N/c1nc(CSc2ccc(C)cc2)cc(=O)[nH]1	·	9	-4	28	·	80*
CCOC(=O)C1(N(CC)CC)Sc2cc(C)ccc2NC1=O (stereo unspecified)	·	-2	10	5	34	25
Cn1c(=O)n(C)c2cc([N+](=O)[O-])c(N3CCN(S(=O)(=O)c4ccc(C(C)(C)C)cc4)CC3)cc21	·	0	2	-16	·	85*
CCCCC[n+]1ccn(C2=C([O-])c3ccccc3C(=O)/C2=N\S(=O)(=O)c2ccc(Cl)cc2)c1	12	-1	-3	?	23	-9
Cc1sc2c3ccsc3ccc2[n+]1C	2	-5	-9	6	23	-2
CCCc1nnc(NC(=O)c2nc(S(=O)(=O)Cc3ccc(C)cc3)ncc2Cl)s1	·	22	16	-9	21	91*
Cc1ccnc(N/C=C(/NC(=O)c2ccccc2)C(=O)NN)n1	1	5	-15	-3	-12	2
O=C(Nc1ncccc1O)c1ccc(OCC2CCCO2)cc1 (stereo unspecified)	32	76*	2	32	12	11
CC(=O)c1cccc(-c2ccnc3c2CC(C(=O)NCc2ccccc2)O3)c1 (stereo unspecified)	63*	·	-2	·	83*	30
O=C(N/N=C/c1cc([N+](=O)[O-])ccc1O)c1cccc2cc[nH]c12	24	9	11	68*	14	47
CS(=O)(=O)c1nc(-c2ccc(Br)cc2)cc(-c2ccccc2)c1C#N	·	3	-6	-3	·	98*
CCOc1cc(/C=N\NC(=O)c2ccc(NC(=O)CC)cc2)ccc1OC(=O)c1ccccc1	·	-1	-1	25	·	95*
CCCCN(C)CCNC(=O)c1cc(-c2cccnc2)nc2ccc(S(=O)(=O)N3CCC(C)CC3)cc12	·	-18	-1	-21	13	-14
COc1ccc(C(C)=O)cc1COC(=O)c1ccc(S(=O)(=O)N(C)C)cc1	5	3	7	5	5	-5
COc1cccc(C#Cc2ccc([C@@H]3[C@H](C#N)N(C(=O)c4ccccn4)[C@H]3CO)cc2)c1	-26	·	3	·	98*	·
COc1ccc(/C=C\C(=O)NCc2ccc3c(c2)cc(C)n3C)cc1OC	-18	67*	6	1	·	5
CC(=O)OC(CC(=O)O)C[N+](C)(C)C (stereo unspecified)	-7	-5	-6	68*	-3	4
CNC[C@H]1Oc2ccc(NS(C)(=O)=O)cc2CC(=O)N(C)C[C@@H]1C	·	·	-11	·	·	·
SMILES	EWS-Fli block	EBV LMP1 NFkB	FN deposition inh	aSyn UTR inh	PAX8 inh HTS	Shn3 inh set2
CN(C)c1ccc(/C=C/c2nc3ccccc3s2)cc1	·	25	-2	81*	·	85
CC1(C(=O)Nc2cccc(OC(F)(F)F)c2)Cc2c(-c3ccc4c(c3)OCO4)ccnc2O1 (stereo unspecified)	35	·	34*	·	14	3
Nc1ccn(C2OC(CO)C(O)C2O)c(=O)n1 (stereo unspecified)	39	·	·	·	·	67
CNC[C@H]1Oc2ccc(N(C)C)cc2C(=O)N(C)C[C@H]1C	·	·	7	·	·	·
CCCNC(=O)c1ccc(S(N)(=O)=O)cc1	8	4	-20	1	10	5
Cc1noc(C)c1S(=O)(=O)Nc1ccc2c(c1)CC(=O)N([C@@H](C)CO)C[C@@H](C)[C@H](CN(C)S(=O)(=O)c1ccccc1)O2	-4	·	·	·	4	·
O=C(c1ccc(-c2nc3ccccc3s2)s1)N1CCOCC1	77*	·	-1	100*	66*	·
CCN(CC)c1ccc(/C=C2/SC(=O)N(C(C)C)C2=O)o1	48	0	13	-175	54	96*
Cc1ccc(S(=O)(=O)N[C@H]2CC[C@@H](CCn3cc(-c4cccc(F)c4)nn3)O[C@@H]2CO)cc1	14	·	6	·	31	·
